This is a sample that favours compounds with a hit; in the whole collection about 4.8% have one here.
Calb FLC: affects C. albicans growth with fluconazole | growth inhibition, % (test concentration not listed) | AID 1979 | hit rate 0.57% among 300,000 | C. albicans CaCi-2 (fluconazole-resistant clinical isolate) + fluconazole, Alamar Blue growth, 48 h;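 active = growth inhibition above about 58% in most replicates, limit read from the data, passing the limit was not always enough; inconclusive = exactly half the replicates above a set limit; inactive = most replicates below a set limit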;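 also: all wells also contain fluconazole at 8 µg/ml as a sub-toxic cotreatment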
NLRP3 yeast inh: blocks the NALP3 inflammasome reconstituted in yeast; inhibition, % at 10 µM; Yeast reconstituted NLRP3/ASC/caspase-1, beta-gal luminescence, 24 h; AID 2825; hit rate 0.39% among 330,000;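 active = inhibition of 50% or more; inactive = inhibition below 50%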
NALP1 inh: inhibitors of NALP1 inflammasome in yeast; S. cerevisiae NALP1/ASC/caspase-1 growth, X-gal OD620, 72 h; inhibition, % at 10 µM; hit rate 0.61% among 280,000; AID 2071; in the data active = inhibition mostly above about 24%, no sharp cut-off; inactive = mostly below about 32%
ALR H2O2 inh: blocks human ALR sulfhydryl oxidase activity | hit rate 3.8% among 290,000 | AID 485317 | purified ALR, DTT oxidation, H2O2 HRP-luminol luminescence | inhibition, % (no concentration beside the values) | P55789;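 active = mean replicate inhibition above about 79%, with every replicate also reaching it, limit read from the data; inconclusive = only one of the two criteria met; inactive = mean below limit and not every replicate reaching it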
Target sequence (P55789 whole entry, looked up): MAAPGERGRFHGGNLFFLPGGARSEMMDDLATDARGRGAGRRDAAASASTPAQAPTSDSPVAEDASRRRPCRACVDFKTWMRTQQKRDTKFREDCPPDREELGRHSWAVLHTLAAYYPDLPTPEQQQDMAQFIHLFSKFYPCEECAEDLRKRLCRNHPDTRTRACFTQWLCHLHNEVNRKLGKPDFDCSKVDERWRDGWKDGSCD
UCH37 inh: inhibitors of human deubiquitinating enzyme UCH37 | Q9Y5K5 | purified proteasome/UCH37, Ub-AMC cleavage fluorescence | inhibition, % (test concentration not listed) | hit rate 0.33% among 330,000;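 active = mean inhibition over replicate wells above about 20%, limit read from the data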
Target sequence (Q9Y5K5 whole entry, looked up): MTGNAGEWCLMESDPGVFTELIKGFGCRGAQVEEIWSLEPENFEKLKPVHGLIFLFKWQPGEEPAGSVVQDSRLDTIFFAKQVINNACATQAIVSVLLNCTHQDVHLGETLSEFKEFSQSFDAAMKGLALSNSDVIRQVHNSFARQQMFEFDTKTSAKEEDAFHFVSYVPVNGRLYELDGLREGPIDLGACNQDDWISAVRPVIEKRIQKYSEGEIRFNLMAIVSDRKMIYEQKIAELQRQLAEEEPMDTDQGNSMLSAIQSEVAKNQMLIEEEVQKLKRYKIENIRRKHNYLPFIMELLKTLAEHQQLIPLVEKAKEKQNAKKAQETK
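assay system = human UCH37 enzyme supplied as purified proteasome complex | amount = proteasome at 0.15 nM in the dispensed enzyme solution | schedule = 30 min compound-proteasome preincubation then 25 min substrate reaction, room temperature | measured by = fluorescence, ex 355 nm, em 460 nm | benchmarks = no-proteasome wells (full inhibition) and compound-free wells (no inhibition)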
ATG4B inhibitor: inhibitors of human ATG4B cysteine protease | Q9Y4P1 | ATG4B cleavage of LC3-PLA2, NBD-HPC fluorescence, 1 h | inhibition, % at 8.33 µM | hit rate 0.51% among 340,000 | AID 504462; in the data active = inhibition above about 40%
Numbers stand for hits; i = inactive; ? = inconclusive; nt = no result given.

SMILES	Calb FLC	NLRP3 yeast inh	NALP1 inh	ALR H2O2 inh	UCH37 inh	ATG4B inhibitor
Cc1cc(C(=O)CN2C(=O)CCC2=O)c(C)n1Cc1ccccc1	i	i	i	94	i	i
CCOC(=O)CS(=O)(=O)c1nc(-c2ccccc2)cc(C(F)(F)F)n1	i	i	i	98	i	i
Cc1ccc(C=Nn2c(C3CCCCC3)n[nH]c2=S)cc1	nt	nt	nt	nt	i	nt
Cc1ccc(Nc2c(-c3ccc(N4CCOCC4)cc3)nc3cnccn23)cc1	i	i	nt	99	i	i
COc1cccc(C=NNc2snc(SC)c2C#N)c1O	nt	nt	nt	nt	i	nt
CCOC(=O)N1CCN(C(=O)CN2C(=O)COc3ccc(C(C)(C)C)cc32)CC1	i	i	26.4	i	i	i
CO/N=C/CC(=O)c1ccc(-c2ccccc2)cc1	i	i	i	i	nt	i
Cc1ccc(S(=O)(=O)NNc2ccccc2)cc1	i	i	i	100	i	i
COc1ccc(-n2c(SCC(=O)N3CCN(c4ccccc4)CC3)nc3c(c2=O)SCC3)cc1	i	i	i	nt	i	i
C/[N+]([O-])=C\CC(=O)c1ccc(-c2ccccc2)cc1	i	i	29	i	i	i
CC(CCC(C)C)=NNC(=S)Nc1cc(S(=O)(=O)N2CCOCC2)ccc1N1CCOCC1	nt	nt	nt	nt	i	nt
O=C(NNc1cc(Cl)cc(Cl)c1)c1cccs1	i	i	i	i	i	i
Oc1cccc(/C=N/NC(=S)NCCN2CCOCC2)c1O	i	i	i	99.6	nt	i
CCN(C(=O)CSc1nc2ccc([N+](=O)[O-])cc2s1)c1c(N)n(Cc2ccccc2)c(=O)[nH]c1=O	nt	nt	nt	nt	i	i
COc1ccc2c(c1)c(C(=O)NN=Cc1cccs1)c(C)n2C	nt	nt	nt	nt	i	nt
CCOc1ccc(C=NNc2ccc(S(=O)(=O)Nc3ccccc3C(=O)O)cc2[N+](=O)[O-])cc1	nt	i	nt	i	i	i
CN(C)c1ccc(C=NNC(=O)c2cccc3cc[nH]c23)cc1	nt	nt	nt	nt	i	nt
c1ccc(-c2nc(-c3cccnc3)n[nH]2)cc1	i	i	i	i	i	nt
Cc1ccc(/C=N/n2c(C3CCCCC3)n[nH]c2=S)o1	i	i	i	96.7	nt	i
Cc1cc(C=NO)c(C)n1-c1ccncc1	nt	nt	nt	nt	i	nt
O=C(CSc1nc(O)cc(=O)[nH]1)N1CCCc2ccccc21	i	i	i	99	i	i
O=C(N/N=C\c1ccc(Cl)cc1)c1sccc1-n1cccc1	i	i	i	nt	nt	i
COCCn1nnnc1C(c1ccccc1)N1CCN(C)CC1 (stereo not given)	i	i	i	i	i	i
CCC(=O)NCC(c1ccco1)N1CCN(c2ccc(OC)cc2)CC1 (stereo not given)	i	i	i	?	i	i
CCC(=NO)c1ccc(O)c(OC)c1	nt	nt	nt	nt	i	nt
SMILES	Calb FLC	NLRP3 yeast inh	NALP1 inh	ALR H2O2 inh	UCH37 inh	ATG4B inhibitor
O=S(=O)(Nc1ccc(S(=O)(=O)Nc2ccccc2)cc1)c1ccccc1	i	i	i	nt	i	i
COc1ccc(C=NNC(=O)Cn2cnc3ccccc3c2=O)cc1OC	nt	nt	nt	nt	i	nt
Cc1cc(C)n(N=Cc2cccc([N+](=O)[O-])c2)c(=O)c1	nt	nt	nt	nt	i	nt
O=C(NC1CCSC1=O)c1ccc(Oc2ccc(F)cc2)nc1 (stereo not given)	i	i	i	i	i	i
O=C(NN=Cc1ccc([N+](=O)[O-])cc1)c1cccc2cc[nH]c12	nt	nt	nt	nt	i	nt
C=CS(=O)(=O)c1ccc(Oc2ccc(S(=O)(=O)C=C)cc2)cc1	i	i	74.8	i	i	i
COc1ccc(C2NCCc3c2[nH]c2ccccc32)cc1CSc1nc2ccccc2s1 (stereo not given)	i	nt	57.3	nt	i	i
CCOc1ccccc1C=NNc1cc(C)nc2ccc(C)cc12	nt	nt	nt	nt	i	nt
Cc1cccc(C(=O)OCC(=O)Nc2c(C)n(C)n(-c3ccccc3)c2=O)c1	nt	i	nt	nt	i	i
CN(C)c1ccc(/C=N/OC(=O)Nc2ccccc2)cc1	i	i	i	84	nt	i
CN(c1nnc(N)s1)C1CCCCC1	i	i	i	99	i	i
O=C(CN(Cc1ccccc1)S(=O)(=O)c1ccccc1)NN=Cc1ccc([N+](=O)[O-])cc1	nt	nt	nt	nt	i	nt
COC(=O)c1ccc(CNC(=O)CNc2cc(C(F)(F)F)ccc2N2CCOCC2)cc1	i	i	i	99	i	i
CC1CC(=O)c2c(cc3c(-c4c(O)cc(O)c5c(O)c6c(cc45)OC(C)CC6=O)c(O)cc(O)c3c2O)O1 (stereo not given)	i	i	i	i	21.5	i
Cc1occc1C(=O)NN=Cc1c(O)ccc2ccccc12	nt	nt	nt	nt	i	nt
O=C1/C(=C/c2ccc(O)cc2)SC(=S)N1CC1CCCO1 (stereo not given)	i	i	i	99.2	i	i
COc1cc(/C=N/Nc2ccc(S(N)(=O)=O)cc2)cc(OC)c1OC	i	i	i	92.8	nt	i
CC(C)(C)c1cc(-c2n[nH]c(=S)n2-c2ccc(Cl)cc2)n[nH]1	i	i	i	93	i	i
CCOc1ccccc1C1C2=C(COC2=O)Nc2cc3c(cc21)OCO3 (stereo not given)	83	i	i	nt	i	i
O=c1c2ccccc2nc(COc2ccccc2)n1/N=C/c1ccc(O)cc1O	i	i	i	77.0	nt	i
COc1cccc(CNCC(=O)Nc2ccc(N3CCOCC3)cc2)c1	i	i	i	99	i	i
Oc1oc(-c2ccco2)nc1C=Nc1ccccc1	i	i	i	i	i	i
Nc1ccc2c(c1)Cc1cc([N+](=O)[O-])ccc1-2	i	i	i	i	29	i
N#C/C(=C/Nc1ccccc1)c1ccsc1	i	i	i	89	i	i
CC(=O)C(=NNc1ccccc1Cl)Sc1nnc(-c2ccccc2)n1-c1ccccc1	nt	nt	nt	nt	i	nt
SMILES	Calb FLC	NLRP3 yeast inh	NALP1 inh	ALR H2O2 inh	UCH37 inh	ATG4B inhibitor
N#Cc1cc([N+](=O)[O-])ccc1N1CCN(c2ccccc2O)CC1	i	i	i	98.1	i	i
O=[N+]([O-])c1cccc(-c2n[nH]c(=S)n2-c2ccc(Br)cc2)c1	i	i	i	94.8	i	i
O=C1C(Cl)=C(NCCN2CCCCC2)C(=O)c2ccccc21	i	i	i	i	40.6	i
CCN1C(=O)CC(N2CCC(Nc3ccc(OC)cc3)CC2)C1=O (stereo not given)	nt	i	i	98.3	i	i
c1ccc2c(-c3csc(-c4ccncc4)n3)c[nH]c2c1	i	i	i	98.9	i	i
COc1cc(/C=C/CN2CCC(CO)(CC3CCCCO3)CC2)ccc1O (stereo not given)	i	i	i	92	i	i
COc1cc2c(cc1OC)C(c1ccc3c(c1)OCO3)C1=C(CC(C)(C)CC1=O)N2 (stereo not given)	i	i	i	98.5	i	i
CC(C)c1ccc(S(=O)(=O)Nc2ccc(O)c(Sc3ncn[nH]3)c2)cc1	i	i	i	98.7	i	i
COc1ccc(OCC(=O)NN=C(C)c2cc3ccccc3o2)cc1	nt	nt	nt	nt	i	nt
O=C(O)c1ccc(-n2c(-c3ccc(Br)cc3)n[nH]c2=S)cc1	i	i	i	92.5	i	i
CC1(C)OC(=O)C2(Cc3ccccc3N3CCCCC32)C(=O)O1 (stereo not given)	i	i	i	98.7	i	i
